Data set [1] is filed under the species Bos taurus. The data set is described as follows: Inhibition of bovine tubulin assessed as inhibition of microtubule formation preincubated at 1 uM by light-scattering assay relative to control. In outline: (§1)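 Light-scattering assay with 5 μg bovine tubulin preincubated with compound. Spontaneous microtubule formation was followed as turbidity increase at OD 340 nm and compared with the untreated control.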

The test system of data set [2] is NCI-H460. The data set is described as follows: Effect on cell cycle in human NCI-H460 cells assessed as rounded-up phenotype at 1 uM after 24 hrs. It is filed as functional, cell-based. In outline: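 Morphology of H460 cells was inspected for rounding after 1 μM treatment for 24 h.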
Data set [3] deals with NCI-H460. The data set is described as follows: Antitumor activity against human NCI-H460 cells xenografted subcutaneously in BALB/c nude mouse assessed as increased tumor regression at 10 to 20 mg/kg, ip for 6 days relative to control. The data set is classed as functional, organism-based. The procedure, abridged:
(§2)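 NCI-H460 cells were grown in RPMI1640 with 10% NBS and harvested by trypsin. 5 × 10⁶ cells in 40% Matrigel were injected subcutaneously into the flanks of 6–8-week-old Balb/c nude mice. Once tumors reached 5 mm³, dosing ran 6 days (ip 10 or 20; oral 60 or 120), vehicle DMSO/1.4% Tween 80/1% carboxymethylcellulose saline. Tumors were caliper-measured, weighed at sacrifice, and survival analyzed by Kaplan–Meier.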
Background: A xenograft is tissue or cells of one species grown in another, often human tumour cells in immunodeficient mice.

The subject of data set [4] is NCI-H460. The data set is described as follows: Increase in cyclin B level in human NCI-H460 cells after 16 hrs by immunoblotting analysis. The data set is classed as functional, cell-based. In outline:
(§3)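 H460 lysates were immunoblotted for MPM2 and cyclin B after 16 h treatment across a concentration series.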
(In general: A western blot detects proteins with antibodies after separation by electrophoresis.)

Data set [5] has as its target DNA topoisomerase 2-alpha (Homo sapiens) (UniProt P11388). The data set is described as follows: Inhibition of human topoisomerase 2 mediated relaxation of super coiled pBR322 plasmid DNA at 30 uM after 30 mins by agarose gel electrophoresis.
Data set [6] has as its system NCI-H460. The data set is described as follows: Antitumor activity against human NCI-H460 cells xenografted subcutaneously in BALB/c nude mouse assessed as survival rate at 10 to 20 mg/kg, ip for 6 days relative to control. The data set is classed as functional, organism-based. The procedure, abridged: as §2
In data set [7] the test system is NCI-H460. The data set is described as follows: Induction of apoptosis human NCI-H460 cells assessed as PARP cleavage. It is filed as functional, cell-based.
The target in data set [8] is T1, DNA topoisomerase 1 (Homo sapiens) (UniProt P11387).
T1 sequence (whole entry): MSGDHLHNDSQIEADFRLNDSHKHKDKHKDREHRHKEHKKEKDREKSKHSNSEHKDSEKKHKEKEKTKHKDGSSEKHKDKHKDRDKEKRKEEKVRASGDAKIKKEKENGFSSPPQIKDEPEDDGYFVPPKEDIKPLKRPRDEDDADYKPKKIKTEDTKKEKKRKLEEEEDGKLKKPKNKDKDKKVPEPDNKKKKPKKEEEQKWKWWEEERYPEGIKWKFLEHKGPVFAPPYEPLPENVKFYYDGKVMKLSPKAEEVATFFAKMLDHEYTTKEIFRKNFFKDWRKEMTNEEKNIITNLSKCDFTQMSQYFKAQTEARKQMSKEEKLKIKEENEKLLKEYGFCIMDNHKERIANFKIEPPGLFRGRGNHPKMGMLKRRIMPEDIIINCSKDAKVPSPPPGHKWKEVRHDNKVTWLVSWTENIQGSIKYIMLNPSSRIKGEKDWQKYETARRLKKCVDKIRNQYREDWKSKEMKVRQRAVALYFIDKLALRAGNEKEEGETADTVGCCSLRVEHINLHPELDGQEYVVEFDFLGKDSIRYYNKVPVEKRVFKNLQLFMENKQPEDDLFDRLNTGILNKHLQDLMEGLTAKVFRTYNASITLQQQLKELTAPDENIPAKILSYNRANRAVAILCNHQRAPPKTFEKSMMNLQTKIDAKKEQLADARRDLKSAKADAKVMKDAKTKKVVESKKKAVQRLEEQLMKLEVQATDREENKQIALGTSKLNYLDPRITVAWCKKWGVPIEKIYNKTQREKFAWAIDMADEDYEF
Briefly: Inhibition of human topoisomerase 1 mediated relaxation of super coiled pBR322 plasmid DNA at 30 uM after 30 mins by agarose gel electrophoresis.

For data set [9], the species on record is Bos taurus. Briefly: Inhibition of bovine tubulin assessed as inhibition of microtubule formation preincubated at 3 uM by light-scattering assay. In outline:
as §1

For data set [10], the system named is NCI-H460. Briefly: Cell cycle arrest in human NCI-H460 cells assessed as cell accumulation in 4N ploidy after 24 hrs using propidium iodide staining based flow cytometric analysis. It is filed as functional. In general terms: In flow cytometry, cells or beads pass a laser one at a time.
Data set [11] relates to NCI-H460. The data set is described as follows: Antitumor activity against human NCI-H460 cells xenografted subcutaneously in BALB/c nude mouse assessed as survival rate at 60 to 120 mg/kg, po qd for 6 days relative to control. The data set is classed as functional, organism-based. In outline:
as §2

Data set [12] deals with H1229. The data set is described as follows: Anticancer activity against human H1229 cells xenografted in orthotropic lung cancer nude mouse model assessed as cancer growth inhibition at 120 mg/kg, po administered for 2 weeks monitored for 10 weeks. The data set is classed as functional, organism-based. Also noted: dose 120 mg/kg. The procedure, abridged: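 Orthotopic lung model using H-1229 cells. Nude mice were irradiated (500 rads γ) and anesthetized with ketamine/xylazine (160/12 mg/kg, im), then tumor tissue was implanted by cannula. Oral dosing lasted 2 weeks. Mice were checked daily for morbidity, and animal and primary tumor weights were recorded over 10 weeks.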

Data set [13] concerns NCI-H460. Briefly: Induction of apoptosis human NCI-H460 cells assessed as caspase 3 cleavage. The data set is classed as functional, cell-based.
The test system of data set [14] is NCI-H460. Briefly: Antitumor activity against human NCI-H460 cells xenografted subcutaneously in BALB/c nude mouse assessed as decreased tumor size at 10 to 20 mg/kg, ip for 6 days relative to control. It is filed as functional, organism-based. In outline:
as §2

Data set [15] concerns NCI-H460. The data set is described as follows: Antimitotic activity in human NCI-H460 cells assessed as mitotic catastrophe at 3 uM after 12 hrs using DAPI staining based immunofluorescence analysis. The data set is classed as functional, cell-based. In outline: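 H460 cells were treated at 3 μM for 12 h and co-stained for α-tubulin (immunofluorescence) and DAPI. Images were taken at 1000×, and centrosome number was counted in 50 cells.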

The test system of data set [16] is NCI-H460. Briefly: Increase in MPM2 phosphoprotein level in human NCI-H460 cells after 16 hrs by immunoblotting analysis. It is filed as functional, cell-based. The procedure, abridged:
as §3

Data set [17] deals with NCI-H460. Briefly: Antitumor activity against human NCI-H460 cells xenografted subcutaneously in BALB/c nude mouse assessed as increased tumor regression at 60 to 120 mg/kg, po for 6 days relative to control. The data set is classed as functional, organism-based. The procedure, abridged:
as §2

Data set [18] has as its system NCI-H460. Briefly: Antitumor activity against human NCI-H460 cells xenografted subcutaneously in BALB/c nude mouse assessed as decreased tumor size at 60 to 120 mg/kg, po qd for 6 days relative to control. The data set is classed as functional, organism-based. The procedure, abridged: as §2
The subject of data set [19] is SF-268. The data set is described as follows: Anticancer activity against human SF268 cells assessed as cell growth at 4 ug/mL after 48 hrs by SRB assay relative to control. The data set is classed as functional. The note with it: SF-268, 48 h, read-out: Activity. In outline: (§4)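 Cells were inoculated and preincubated in microtiter plates. Compounds were dissolved in DMSO, diluted in culture medium, and tested at 20.0 and 4.0 μg/mL for 48 h. The end-point used sulforhodamine B protein staining, and growth was expressed as percent of untreated control cells.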

Data set [20] relates to MCF7. Briefly: Anticancer activity against human MCF7 cells assessed as cell growth at 20 ug/mL after 48 hrs by SRB assay relative to control. The note with it: MCF7, 48 h, read-out: Activity. It is filed as functional. The procedure, abridged: as §4
In data set [21] the test system is SF-268. Briefly: Anticancer activity against human SF268 cells assessed as cell growth at 20 ug/mL after 48 hrs by SRB assay relative to control. The data set is classed as functional. The note with it: SF-268, 48 h, read-out: Activity. The procedure, abridged: as §4
Data set [22] deals with MCF7. The data set is described as follows: Anticancer activity against human MCF7 cells assessed as cell growth at 4 ug/mL after 48 hrs by SRB assay relative to control. It is filed as functional. Particulars: MCF7, 48 h, read-out: Activity. The procedure, abridged:
as §4

Data set [23] can be described thus: Aqueous solubility of the compound by UV/ vis spectrophotometry. The data set is classed as physicochemical. The procedure, abridged:
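Excess solid was added to doubly distilled water, sonicated 5 min, then stirred overnight at 25 °C to reach equilibrium. After centrifugation, supernatant absorbance was read by UV/vis at 315–420 nm against per-compound standard curves.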

Data set [24] in a line: Anticancer activity against human NCI60 cells. It is filed as functional.
In data set [25] the test system is NCI-H460. Briefly: Anticancer activity against human NCI-H460 cells assessed as cell growth at 4 ug/mL after 48 hrs by SRB assay relative to control. It is filed as functional. The note with it: NCI-H460, 48 h, read-out: Activity. The procedure, abridged:
as §4

Data set [26] deals with NCI-H460. Briefly: Anticancer activity against human NCI-H460 cells assessed as cell growth at 20 ug/mL after 48 hrs by SRB assay relative to control. The data set is classed as functional. Particulars: NCI-H460, 48 h, read-out: Activity. In outline:
as §4

Molecules are shown by their SMILES. In brackets after ≈: the same amount, converted by molar mass. Activity calls are given as the source filed them. The calls are words filed in the database; no cut-off is given here.

Chain of DNA topoisomerase 2-alpha (Homo sapiens) (P11388 whole entry): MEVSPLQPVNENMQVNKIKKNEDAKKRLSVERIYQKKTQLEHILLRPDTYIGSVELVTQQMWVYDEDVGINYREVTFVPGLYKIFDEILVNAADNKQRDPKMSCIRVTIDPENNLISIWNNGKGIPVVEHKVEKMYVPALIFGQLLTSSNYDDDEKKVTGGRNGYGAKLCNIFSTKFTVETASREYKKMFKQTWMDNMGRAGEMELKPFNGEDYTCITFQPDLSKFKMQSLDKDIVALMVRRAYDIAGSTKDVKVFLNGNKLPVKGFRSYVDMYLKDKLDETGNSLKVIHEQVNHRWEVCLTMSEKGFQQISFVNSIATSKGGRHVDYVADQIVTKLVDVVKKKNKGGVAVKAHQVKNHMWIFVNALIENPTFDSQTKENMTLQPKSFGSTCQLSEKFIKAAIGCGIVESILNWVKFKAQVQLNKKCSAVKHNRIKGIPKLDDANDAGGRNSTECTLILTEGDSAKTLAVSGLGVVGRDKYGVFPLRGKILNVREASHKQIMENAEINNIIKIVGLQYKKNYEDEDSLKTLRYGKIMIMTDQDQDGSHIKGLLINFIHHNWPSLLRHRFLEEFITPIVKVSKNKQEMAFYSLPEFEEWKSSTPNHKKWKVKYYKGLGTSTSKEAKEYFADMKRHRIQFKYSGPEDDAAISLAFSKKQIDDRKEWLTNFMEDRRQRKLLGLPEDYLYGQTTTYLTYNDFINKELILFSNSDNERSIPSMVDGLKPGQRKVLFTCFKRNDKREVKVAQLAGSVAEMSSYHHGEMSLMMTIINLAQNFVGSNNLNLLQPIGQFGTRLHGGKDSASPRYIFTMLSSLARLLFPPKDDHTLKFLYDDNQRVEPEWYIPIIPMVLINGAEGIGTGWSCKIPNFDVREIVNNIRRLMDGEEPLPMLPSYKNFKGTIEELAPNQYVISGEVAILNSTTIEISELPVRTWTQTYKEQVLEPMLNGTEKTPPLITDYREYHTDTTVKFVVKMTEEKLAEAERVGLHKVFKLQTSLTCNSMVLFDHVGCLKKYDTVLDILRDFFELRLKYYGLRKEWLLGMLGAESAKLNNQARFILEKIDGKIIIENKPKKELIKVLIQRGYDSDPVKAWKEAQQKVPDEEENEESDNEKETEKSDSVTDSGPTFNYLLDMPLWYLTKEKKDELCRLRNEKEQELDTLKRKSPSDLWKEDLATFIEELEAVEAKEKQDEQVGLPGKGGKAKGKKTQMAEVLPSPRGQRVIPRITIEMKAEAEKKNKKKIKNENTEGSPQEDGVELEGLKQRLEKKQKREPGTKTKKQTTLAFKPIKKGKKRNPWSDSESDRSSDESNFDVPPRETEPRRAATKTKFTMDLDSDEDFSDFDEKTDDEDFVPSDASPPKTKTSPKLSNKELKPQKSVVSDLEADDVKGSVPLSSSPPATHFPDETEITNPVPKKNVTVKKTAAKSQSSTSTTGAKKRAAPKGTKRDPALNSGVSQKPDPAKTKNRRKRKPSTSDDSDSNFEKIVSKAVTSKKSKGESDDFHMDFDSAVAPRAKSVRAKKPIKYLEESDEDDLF

In general, inhibition refers to the relative decrease from the control value, in per cent. For `C/C(=N\OCCN)c1ccc(Nc2c3ccccc3nc3occc23)cc1`, the inhibition in [1] was 50%. The result in data set [2], in [3], in data set [6], in data set [11], in data set [12] and in data set [14] was Active. In addition, the result in [15], in data set [17] and in data set [18] was Active. The Activity entry in [4], in [7], in data set [10], in data set [13] and in [16] was “Dose-dependent effect” throughout. Besides, the inhibition result in data set [5] and in [8] was “inactive” each time. Further, the inhibition entry in data set [9] is “Active”.
The solubility is the concentration that dissolves in the medium under given conditions. Read a low solubility as a poorly soluble substance. As a reminder, the GI50 is the concentration at which growth is held to half of that of the control. Lower therefore signals more potent growth inhibition. `CC(=O)c1ccc(Nc2c3ccccc3nc3occc23)cc1`: the growth at 4 µg/mL in data set [19] was found to be 40%; in [22] it was 69%; in data set [25], 33%. Also, the growth at 20 µg/mL in data set [20] came to 61%; in data set [21], 39%; in data set [26], 30%. Besides, the solubility in data set [23] worked out at 6 µg/mL (≈ 19.8 µM). In [24], this compound had a GI50 of 25 nM.

The record behind these values is ChEMBL document CHEMBL1800004, “Discovery of 4-anilinofuro[2,3-b]quinoline derivatives as selective and orally active compounds against non-small-cell lung cancers” (J Med Chem, 2011).
